Assay results pooled from the literature.
Lines come from different studies, so protocols differ.
Target: SRSF protein kinase 3 (SRPK3, Homo sapiens, UniProt Q9UPE1)

SMILES	assay	setting	measurement	result
Cc1ccc(C(=O)Nc2ccc(CN3CCN(C)CC3)c(C(F)(F)F)c2)cc1C#Cc1cnc2cccnn12	enzyme activity, inhibitor	23.5 nM	remaining activity	96%
Cn1c2c(Cl)c(Cl)ccc2c2cc[nH]c(=O)c21	thermal stability, DSF	10 µM	ΔTm	0.2 °C
O=C(Nc1ccc(Oc2ccc(F)cc2)cc1)N1CCc2ncccc2[C@H]1c1ccc(F)cc1	cell-free assay, competition with immobilised ligand	1 µM	remaining binding	100%
Cc1ccc(NC(=O)c2ccc(C)c(C(F)(F)F)c2)cc1C#Cc1nn(C2CCC(O)CC2)c2ncnc(N)c12 (centres unmarked)	cell-free assay	10 µM	remaining signal	56%
CNCc1ccccc1-c1csc([C@H](C)Nc2nc(C)nc3cc(OC)c(OC)cc23)c1	cell-free assay, competition with immobilised ligand	1 µM	remaining binding	89%
Cc1cnc(NC2CCOCC2)nc1-n1cnc(C(=O)NC(CN)c2cc(F)cc(Cl)c2)c1 (centres unmarked)	enzyme activity, inhibitor, radiometric	1 µM	remaining activity	114%
Cn1c2c(c3ccc(Cl)c(Cl)c31)C(C#N)C1(CCN(C(=O)OC(C)(C)C)CC1)NC2=O (racemic)	thermal stability, DSF	10 µM	ΔTm	0 °C
Cc1cc(-n2nc(Cc3cc(F)cc(C(F)(F)F)c3)nc2C)ccc1C(N)=O	cell-free assay, competition with immobilised ligand	1 µM	remaining binding	100%
CCCS(=O)(=O)Nc1ccc(F)c(C(=O)c2c[nH]c3ncc(-c4ccc(Cl)cc4)cc23)c1F	enzyme activity, inhibitor	1 µM	inhibition	< 10%
CCC(=O)N[C@@H]1CC[C@H](C(=O)N(C)c2ccc(-c3nc4ccccc4o3)cc2)C1	cell-free assay, competition with immobilised ligand	1 µM	remaining binding	100%
CCCOc1ccc(OC)c(F)c1C(=O)c1ccc(C(=O)N[C@@H]2CNC[C@H]2NC(=O)c2ccc3[nH]ncc3c2)cc1	enzyme activity, inhibitor	10 µM	remaining activity	77%
Cn1c2c(c3ccc(Cl)c(Cl)c31)C(C#N)C(C)(C)NC2=O (centres unmarked)	thermal stability, DSF	10 µM	ΔTm	1.5 °C
COc1cc2ncnc(Nc3ccc(Oc4ccccc4)cc3C)c2cc1OC	enzyme activity, inhibitor	1 µM	inhibition	2%
CN(C)C(=O)Cn1cc(-c2nc(C3(c4ccc(-c5cnc(N)nc5)cc4)CC3)no2)cn1	cell-free assay, competition with immobilised ligand	1 µM	remaining binding	100%
Cc1ccc(Nc2nccc(N(C)c3ccc4c(C)n(C)nc4c3)n2)cc1S(N)(=O)=O	enzyme activity, inhibitor	0.3 µM	inhibition	-13%
O=c1nc(-c2ccccn2)sc2ccccc12	binding, competition with immobilised ligand	1 µM	remaining binding	100%
CNC(=O)c1cc(Oc2ccc(NC(=O)Nc3ccc(Cl)c(C(F)(F)F)c3)cc2)ccn1	enzyme activity, inhibitor	0.3 µM	inhibition	-7%
CC(C)(C)c1nc2c(s1)c1nc(N)ncc1c1ccc(NS(=O)(=O)c3c(F)cccc3F)c(F)c12	enzyme activity, inhibitor, radiometric	1 µM	remaining activity	97%
CCN(CC)CCNC(=O)c1c(C)[nH]c(/C=C2\C(=O)Nc3ccc(F)cc32)c1C	enzyme activity, inhibitor	10 µM	inhibition	15%
COc1cc(Cl)c(C(=O)N[C@@H](CN[C@H]2CC[C@@H](N)CC2)Cc2ccc(C#N)cc2)cc1-c1ccc(CN[C@H](C)c2ccc(C)cc2)o1	enzyme activity, inhibitor	1 µM	remaining activity	96%
